# Tests used:
# [1] = Fraction unbound in 10% human plasma after 18 hrs by LC-MS/MS analysis; assay type: ADME, cell-free
# Method in brief: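 Compound from DMSO stock was dialysed against buffer in 10% human plasma on a RED device for 18 h. Plasma and buffer samples were quantified by LC-MS/MS against a 7-point calibration curve in plasma. Samples were generally run in singlicate, in pools of up to 10 compounds. Propranolol, metoprolol and warfarin served as reference compounds in each run.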
# [2] = Intrinsic clearance in Han Wistar rat hepatocytes assessed as per million cells preincubated in presence of NADPH for 30 mins and measured up to 120 mins by LC-MS/MS analysis; assay type: ADME, cell-based, Hepatocyte; conditions: read-out: CLH
# Method in brief: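 Cryopreserved Han Wistar rat hepatocytes at 1x10^6 cells/mL were incubated with compound from DMSO stock at 37 °C. Samples were taken at 0.5, 5, 15, 20, 30, 45, 60, 80, 100 and 120 min and quenched with cold acetonitrile. After centrifugation at 4 °C, substrate disappearance was followed by LC-MS/MS. Clint is expressed in µL/min/10^6 cells.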
# [3] = Aqueous solubility of the compound in phosphate buffer at pH 7.4 after 24 hrs by shake-flask method; assay type: physicochemical
# Method in brief: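 Dried compound equilibrated in aqueous phosphate buffer, pH 7.4, for 24 h at 25 °C. The dissolved portion was separated from the remaining solid and quantified by UPLC/MS/MS. QC samples were included in each run.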
# [4] = Partition coefficient, log D of the compound at pH 7.4 after 30 mins by shake-flask method; assay type: physicochemical; conditions: octanol/water
# Method in brief: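 Octanol/pH 7.4 buffer shake-flask: compound in buffer plus octanol, shaken 30 min, then centrifuged. The aqueous layer was quantified by LC-UV against the solution before octanol addition to give D7.4. Runs were pools of 10 compounds including three QC compounds (cyclobenzaprine, nicardipine, caffeine).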
# [5] = Intrinsic clearance in human liver microsomes preincubated in presence of NADPH for 30 mins and measured up to 30 mins by LC-MS/MS analysis; assay type: ADME, microsome; conditions: read-out: CLH
# Method in brief: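 Compound from DMSO stock was incubated with human liver microsomes plus NADPH at 37 °C. Aliquots taken at 0.7, 5.8, 11.6, 17.2, 22.7 and 30 min were quenched with cold acetonitrile and centrifuged at 4 °C. Substrate loss was measured by LC-MS/MS, and Clint is given in µL/min/mg. Six isoform-specific P450/FMO marker substrates were included in each run.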
# [6] = biological target: hERG (KCNH2) (Homo sapiens, UniProt Q12809); experiment: Inhibition of human ERG at 10 uM relative to cisapride
# Chain of hERG (KCNH2) (Q12809 whole entry): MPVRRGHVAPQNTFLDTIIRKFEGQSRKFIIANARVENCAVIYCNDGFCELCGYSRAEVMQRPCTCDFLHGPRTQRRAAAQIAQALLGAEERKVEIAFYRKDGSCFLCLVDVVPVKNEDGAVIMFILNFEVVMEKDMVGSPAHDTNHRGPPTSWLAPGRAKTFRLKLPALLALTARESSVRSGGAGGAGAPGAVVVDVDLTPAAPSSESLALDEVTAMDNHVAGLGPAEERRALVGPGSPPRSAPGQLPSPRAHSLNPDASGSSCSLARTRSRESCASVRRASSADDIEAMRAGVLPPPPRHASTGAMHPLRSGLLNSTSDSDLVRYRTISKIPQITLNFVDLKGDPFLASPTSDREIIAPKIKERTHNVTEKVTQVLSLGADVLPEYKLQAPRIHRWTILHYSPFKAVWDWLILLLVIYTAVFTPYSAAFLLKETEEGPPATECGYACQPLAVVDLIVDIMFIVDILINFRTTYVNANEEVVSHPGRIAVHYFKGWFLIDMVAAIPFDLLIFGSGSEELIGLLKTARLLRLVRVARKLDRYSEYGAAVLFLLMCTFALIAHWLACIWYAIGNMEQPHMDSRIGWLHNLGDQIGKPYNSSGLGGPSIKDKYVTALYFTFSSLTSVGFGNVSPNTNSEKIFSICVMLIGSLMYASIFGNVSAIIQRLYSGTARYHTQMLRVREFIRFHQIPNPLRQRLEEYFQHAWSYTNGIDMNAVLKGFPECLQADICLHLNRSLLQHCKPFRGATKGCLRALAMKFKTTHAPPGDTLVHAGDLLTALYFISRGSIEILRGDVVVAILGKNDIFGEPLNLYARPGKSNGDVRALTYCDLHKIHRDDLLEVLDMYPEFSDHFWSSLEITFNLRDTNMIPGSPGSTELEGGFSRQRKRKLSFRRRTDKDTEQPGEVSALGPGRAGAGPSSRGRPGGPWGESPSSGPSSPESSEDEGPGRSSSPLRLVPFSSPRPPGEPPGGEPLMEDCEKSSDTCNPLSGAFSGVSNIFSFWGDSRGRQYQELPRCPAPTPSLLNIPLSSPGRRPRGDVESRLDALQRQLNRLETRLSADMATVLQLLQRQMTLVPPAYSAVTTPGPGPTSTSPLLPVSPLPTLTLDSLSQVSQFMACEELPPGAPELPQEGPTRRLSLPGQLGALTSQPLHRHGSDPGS
fraction unbound at 18 h [1],hepatocyte CLint [2] [µL/min/1e6 cells],solubility thermodynamic at 24 h [3] [µM],logD at 0.5 h [4],microsomal CLint [5] [µL/min/mg],Compound,inhibition at 10 µM [6] [%]
0.62,34,960,1.1,7,CN(C)C(=O)CNCCc1cccc(OCCC(C)(F)F)c1.Cl,35
0.23,91,779,2.3,29,CCCCCOc1cccc(CCNCC(=O)N(C)C)c1.Cl,70
0.25,64,946,2.2,9,CN(C)C(=O)CNCCc1cccc(OCC(F)(F)C(F)(F)C(C)(F)F)c1.Cl,63
0.45,82,782,1.8,13,CCCCOc1cccc(CCNCC(=O)N(C)C)c1.Cl,31
–,–,955,–,–,CN(C)C(=O)CNCCc1cccc(OCC(F)(F)C(F)(F)C(F)(F)C(F)(F)F)c1.Cl,–
0.51,32,929,1.6,10,CN(C)C(=O)CNCCc1cccc(OCC(F)(F)C(C)(F)F)c1.Cl,41
0.49,38,1000,1.7,7,CN(C)C(=O)CNCCc1cccc(OCCCC(C)(F)F)c1.Cl,45

Compound,fraction unbound at 18 h [1],hepatocyte CLint [2] [µL/min/1e6 cells],solubility thermodynamic at 24 h [3] [µM],logD at 0.5 h [4],microsomal CLint [5] [µL/min/mg],inhibition at 10 µM [6] [%]
CN(C)C(=O)CNCCc1cccc(OCC(F)(F)C(F)(F)C(F)(F)F)c1.Cl,0.2,20,952,2.5,8,57

# Reference: ChEMBL document CHEMBL4261643, “Reducing the Lipophilicity of Perfluoroalkyl Groups by CF2-F/CF2-Me or CF3/CH3 Exchange” (J Med Chem, 2018)
